Results on one compound are retold here after PMC11265520 (RSC Advances, 2024).

Like-named read-outs stand apart in the source and are kept apart here.

One data set deals with Capan-1. Briefly: Antiproliferative assay, Capan-1. To be noted: Homo sapiens, CAPAN-1, read-out: IC50 Capan-1. It is filed as cell-based.
A further data set has as its system DND-41. The data set can be described thus: Antiproliferative assay, DND-41. It is filed as cell-based. Particulars: Homo sapiens, DND41, read-out: IC50 DND-41.
For another data set, the system named is K562. The data set can be described thus: Antiproliferative assay, K562. It is filed as cell-based. Particulars: Homo sapiens, K562, read-out: IC50 K562.
The test system of the next data set is LN229. The data set can be described thus: Antiproliferative assay, LN229. It is filed as cell-based. To be noted: Homo sapiens, LN-229, read-out: IC50 LN229.
The next data set relates to Z138. The data set can be described thus: Antiproliferative assay, Z138. To be noted: Homo sapiens, Z-138, read-out: IC50 Z138. It is filed as cell-based.
The target of another data set is hCA IX (Homo sapiens, UniProt Q16790). The data set can be described thus: biochemical. It is filed as biochemical.
Data set [1] relates to CA IX and cleaved PARP expression in A431 cells. The data set can be described thus: Immunoblotting of CA IX and cleaved PARP in A431 cells under hypoxia. To be noted: 24 h. It is filed as cell-based. The essentials:
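A431 cells grew 24 h, then received test compound or tirapazamine reference (30 μM) in fresh medium and were held 24 h in hypoxia; the control stayed in normoxia. Lysis buffer: Tris-HCl pH 7.5, Igepal, NaCl, EDTA, DTT, PMSF, orthovanadate, protease inhibitors. Protein was measured by Bradford. Blots: 10% reducing SDS-PAGE, nitrocellulose, milk/TBS-Tween block, primary antibodies overnight at 4 °C, GAPDH loading control, HRP anti-rabbit, ECL.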
(In western blotting, separated proteins are transferred to a membrane and probed.)

The next data set addresses hCA XII (Homo sapiens, UniProt O43570). The data set can be described thus: Stopped flow CO2 hydrase assay, hCA XII. It is filed as biochemical.
In another data set the test system is NCI-H1975. Briefly: Antiproliferative assay, NCI-H1975. It is filed as cell-based. Particulars: Homo sapiens, NCI-H1975, read-out: IC50 NCI-H1975.
In the next data set the test system is HCT-116. The data set can be described thus: Antiproliferative assay, HCT-116. It is filed as cell-based. To be noted: Homo sapiens, HCT-116, read-out: IC50 HCT-116.
The subject of data set [2] is breast cancer cells MCF-7. The data set can be described thus: MTT antiproliferative assay, MCF-7 under normoxia and hypoxia. It is filed as cell-based, human. To be noted: for IC50: Homo sapiens. The essentials: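 MTT assay on MCF-7 cells grown in high-glucose DMEM with 10% FBS, penicillin and streptomycin at 37 °C and 5% CO2. Cells were seeded at 40 000 per well, and test compound (10 mM DMSO stock) was added after 24 h; controls got solvent. Cells were kept under normoxia (21% O2) or hypoxia (1% O2). IC50 is mean ± S.D. of 3 experiments; HCR = IC50(N)/IC50(H).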
(Formazan colour is commonly taken as a measure of viable cells.)

A further data set relates to HL-60. Briefly: Antiproliferative assay, HL-60. It is filed as cell-based. Particulars: Homo sapiens, HL-60, read-out: IC50 HL-60.
A further data set has as its system A431 skin cancer cells. The data set can be described thus: MTT assay, A431 cells in normoxia and hypoxia. It is filed as cell-based. Particulars: for IC50: Homo sapiens, A-431, 72 h. The essentials: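 A431 cells were cultured in high-glucose DMEM with 10% FBS and penicillin/streptomycin at 37 °C and 5% CO2, then seeded at 35 000 per well. After 24 h, test compound from a 10 mM DMSO stock was added, with solvent-only controls. Incubation lasted 72 h under normoxia or hypoxia (1% O2). Viability was read by MTT, with IC50 from the concentration-response curve.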

The test system of data set [3] is panel of tumor cell lines. Briefly: Antiproliferative activity over the panel of tumor cell lines. It is filed as cell-based, human. Particulars: Table 4 cell lines.
Another data set concerns the target hCA I (Homo sapiens, UniProt P00915). Briefly: Stopped flow CO2 hydrase assay, hCA I. It is filed as biochemical.
The next data set concerns the target hCA II (Homo sapiens, UniProt P00918). Briefly: Stopped flow CO2 hydrase assay, hCA II. It is filed as biochemical.

Chain of hCA XII (O43570 25-354): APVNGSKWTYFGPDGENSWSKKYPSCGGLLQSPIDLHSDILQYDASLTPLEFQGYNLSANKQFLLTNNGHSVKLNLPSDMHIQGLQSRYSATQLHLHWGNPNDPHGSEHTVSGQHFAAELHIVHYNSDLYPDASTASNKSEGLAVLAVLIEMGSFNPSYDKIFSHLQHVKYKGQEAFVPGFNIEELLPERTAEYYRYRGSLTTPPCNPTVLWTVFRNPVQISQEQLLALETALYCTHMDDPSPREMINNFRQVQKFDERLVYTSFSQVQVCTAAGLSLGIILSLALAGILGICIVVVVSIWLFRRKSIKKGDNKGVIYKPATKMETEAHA
Chain of hCA I (P00915 whole entry): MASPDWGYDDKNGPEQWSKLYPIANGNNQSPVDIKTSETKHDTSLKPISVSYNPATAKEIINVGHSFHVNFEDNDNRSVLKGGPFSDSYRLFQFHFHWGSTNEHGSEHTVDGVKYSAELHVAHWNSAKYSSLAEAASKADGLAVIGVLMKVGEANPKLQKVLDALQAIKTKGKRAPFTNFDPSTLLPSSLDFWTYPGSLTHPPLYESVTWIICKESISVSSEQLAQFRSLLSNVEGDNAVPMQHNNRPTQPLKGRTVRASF

What is called IC50 is the concentration that gives 50% inhibition. The Ki is the dissociation constant of the complex between target and ligand, obtained from inhibition or displacement. As to `CC(=O)c1c(C)[n+]([O-])c2cc(S(N)(=O)=O)ccc2[n+]1[O-]` [Compound 7g, 2-Acetyl-3-methyl-6-sulfamoylquinoxaline 1,4-dioxide], the IC50 is 38.3 ± 1.9 µM in the data set with Capan-1; 66.9 ± 3.3 µM with DND-41; 94.8 ± 4.7 µM in the data set with K562; > 100 µM in the data set on LN229; 44.3 ± 2.2 µM in the data set with Z138; 66.1 ± 3.3 µM in the data set with NCI-H1975. Also, the IC50 with HCT-116 is 69.6 ± 3.5 µM; in data set [2] (MCF7, read-out: IC50 H), 6.9 ± 0.3 µM; in data set [2] (MCF7, read-out: IC50 N), 7.1 ± 0.2 µM; in the data set on HL-60 it was 85.9 ± 4.3 µM; in the data set on A431 skin cancer cells (read-out: IC50 A431, hypoxia), ~11 µM; in the data set with A431 skin cancer cells (read-out: IC50 A431, normoxia) it was > 50 µM. Also, the Ki at hCA IX was found to be 0.0422 ± 0.004 µM; at hCA XII, 0.24 ± 0.013 µM; on hCA I, 0.0657 ± 0.0024 µM; at hCA II, 0.0074 ± 0.0002 µM. The “CA IX expression” value in data set [1] is recorded as “dose-dependent reduction in CA IX expression”. Moreover, the “cleaved PARP (marker of apoptosis)” value in data set [1] is “accumulation of cleaved PARP”. Moreover, the “HCR, hypoxic cytotoxicity ratio: IC50(N)/IC50(H)” value in data set [2] (MCF-7) worked out at 1.1. Moreover, in the data set on A431 skin cancer cells (A431, 50 μM, normoxia, 72 h), the “decrease in cell survival” value was “approximately 40%”. Further, the “decrease in activity compared to 2-ethoxycarbonyl analogue 7f” value in [3] is given as 2–25 fold.
